Results taken from ChEMBL document CHEMBL1671756, “In vitro and in vivo antifungal susceptibilities of the Mucoralean fungus Cunninghamella” (2010).
The source made the active and inactive calls.

Experiments:
Assay type in all cases: functional, organism-based
[1] = tested on: Cunninghamella bertholletiae; test: Antifungal activity against Cunninghamella bertholletiae UTSCH 05-2275 infected in diabetic OF1 mouse assessed as decreased fungal load in kidney at 0.8 mg/kg, iv qd administered 1 day post infection measured after 4 to 5 days relative to untreated control; set-up: dose 0.8 mg/kg
Method in brief: (§1)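 Diabetic OF1 mice (streptozocin 210 mg/kg i.p.; glucose >250 mg/dl) were infected i.v. with 1 × 10⁵ CFU, with ceftazidime cover. Ten per group were treated from day 1 and killed day 5, or day 4 if moribund. Half-organ homogenates (brain, lung, kidney) in 1 ml saline were serially diluted 10-fold on PDA, incubated 24 h at 35°C, and reported as log₁₀ CFU/g tissue.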

[2] = tested on: Cunninghamella bertholletiae; test: Antifungal activity against Cunninghamella bertholletiae UTSCH 05-2275 infected in diabetic OF1 mouse assessed as decreased fungal load in lung at 0.8 mg/kg, iv qd administered 1 day post infection measured after 4 to 5 days relative to untreated control; set-up: dose 0.8 mg/kg; method in brief: as §1
[3] = tested on: Cunninghamella bertholletiae; test: Antifungal activity against Cunninghamella bertholletiae UTHSC 06-1945 infected in neutropenic OF1 mouse assessed as increase in mouse survival rate at 0.8 mg/kg, iv qd administered 1 day after infection; set-up: dose 0.8 mg/kg
Method in brief: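 Male OF1 mice (~30 g) were made neutropenic with cyclophosphamide 200 mg/kg i.p. plus 5-fluorouracil 150 mg/kg i.v. 1 day before challenge. Challenge was 1 × 10⁴ CFU sporangiospores in 0.2 ml saline via the lateral tail vein. Mice got ceftazidime 5 mg/day s.c. on days 1–7. Dosing started 24 h post-challenge for 7 days. There were 10 mice/group, observed daily for 20 days. Kaplan-Meier analysis with log-rank test.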

[4] = tested on: Cunninghamella bertholletiae; test: Antifungal activity against Cunninghamella bertholletiae UTHSC 06-1945 infected in neutropenic OF1 mouse assessed as decreased fungal load in kidney at 0.8 mg/kg, iv qd administered 1 day post infection measured after 4 to 5 days relative to untreated control; set-up: dose 0.8 mg/kg
Method in brief: (§2)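 Neutropenic male OF1 mice (cyclophosphamide 200 mg/kg i.p. plus 5-fluorouracil 150 mg/kg i.v., day −1) were given 1 × 10⁴ CFU sporangiospores i.v. in 0.2 ml saline. Treatment from 24 h: 0.8 mg/kg i.v. or oral doses once daily; 10 mice per group. Killed at day 5 (day 4 if moribund). About half of brain, lungs and kidneys homogenized in saline; 10-fold dilutions plated on PDA for 24 h at 35°C; log₁₀ CFU/g tissue.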

[5] = tested on: Cunninghamella bertholletiae; test: Antifungal activity against Cunninghamella bertholletiae UTHSC 05-2275 infected in diabetic OF1 mouse assessed as increase in mouse survival rate at 0.8 mg/kg, iv qd administered 1 day after infection for 7 days relative to untreated control; set-up: dose 0.8 mg/kg
Method in brief: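 Male OF1 mice were made diabetic with streptozocin 210 mg/kg i.p. Diabetes was confirmed by blood glucose >250 mg/dl at day 10. Challenge was 1 × 10⁵ CFU in 0.2 ml saline i.v. (tail vein), with ceftazidime 5 mg/day s.c. on days 1–7. Treatment began 1 day after challenge for 7 days. There were 10 mice/group, checked daily for 20 days. Kaplan-Meier analysis with log-rank comparison.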

[6] = tested on: Cunninghamella bertholletiae; test: Antifungal activity against Cunninghamella bertholletiae UTHSC 05-2275 infected in neutropenic OF1 mouse assessed as decreased fungal load in brain at 40 mg/kg, po qd administered 1 day post infection measured after 4 to 5 days relative to untreated control; set-up: dose 40 mg/kg; method in brief: as §2
[7] = tested on: Cunninghamella bertholletiae; test: Antifungal activity against Cunninghamella bertholletiae UTHSC 05-2275 infected in diabetic OF1 mouse assessed as increase in mouse survival rate at 40 mg/kg, po qd administered 1 day after infection for 7 days relative to untreated control; set-up: dose 40 mg/kg
Method in brief: (§3)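 Male OF1 mice made diabetic with streptozocin 210 mg/kg i.p.; blood glucose above 250 mg/dl at day 10 required. Infected i.v. via the tail vein with 1 × 10⁵ CFU sporangiospores in 0.2 ml saline. Ceftazidime 5 mg/day s.c. on days 1–7. Oral once-daily treatment from day 1 for 7 days; 10 mice per group; followed for 20 days; Kaplan-Meier mean survival time, log-rank test.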

[8] = tested on: Cunninghamella bertholletiae; test: Antifungal activity against Cunninghamella bertholletiae UTSCH 05-2275 infected in diabetic OF1 mouse assessed lung at 60 mg/kg, po qd administered 1 day post infection measured after 4 to 5 days relative to untreated control; set-up: dose 60 mg/kg
Method in brief: (§4)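 Male OF1 mice (mean 30 g) made diabetic with a single i.p. dose of streptozocin 210 mg/kg; blood glucose >250 mg/dl at day 10 qualified. Ceftazidime 5 mg/day s.c. given on days 1–7. Challenge by lateral tail vein with 1 × 10⁵ CFU sporangiospores in 0.2 ml saline. Oral dosing once daily for 7 days, starting 1 day after challenge. Untreated controls. Ten mice per group.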

[9] = tested on: Cunninghamella bertholletiae; test: Antifungal activity against Cunninghamella bertholletiae UTHSC 05-2275 infected in diabetic OF1 mouse assessed as increase in mouse survival rate at 80 mg/kg, po qd administered 1 day after infection for 7 days relative to untreated control; set-up: dose 80 mg/kg; method in brief: as §3
[10] = tested on: Cunninghamella bertholletiae; test: Antifungal activity against Cunninghamella bertholletiae UTSCH 05-2275 infected in diabetic OF1 mouse assessed as decreased fungal load in kidney at 40 mg/kg, po qd administered 1 day post infection measured after 4 to 5 days relative to untreated control; set-up: dose 40 mg/kg
Method in brief: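 Diabetic male OF1 mice (streptozocin 210 mg/kg i.p.; glucose above 250 mg/dl) were challenged i.v. with 1 × 10⁵ CFU sporangiospores. Oral once-daily dosing from day 1 for 7 days; 10 mice per group. Killed at day 5 (day 4 if moribund). About half of each organ homogenized in saline; serial 10-fold dilutions plated on PDA for 24 h at 35°C; log₁₀ CFU/g tissue.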

[11] = tested on: Cunninghamella bertholletiae; test: Antifungal activity against Cunninghamella bertholletiae FMR-9598 infected in neutropenic OF1 mouse assessed as decreased fungal load in brain at 60 mg/kg, po qd administered 1 day post infection measured after 4 to 5 days relative to untreated control; set-up: dose 60 mg/kg; method in brief: as §2
[12] = tested on: Cunninghamella bertholletiae; test: Antifungal activity against Cunninghamella bertholletiae UTHSC 05-2275 infected in neutropenic OF1 mouse assessed as decreased fungal load in brain at 80 mg/kg, po qd administered 1 day post infection measured after 4 to 5 days relative to untreated control; set-up: dose 80 mg/kg; method in brief: as §2
[13] = tested on: Cunninghamella bertholletiae; test: Antifungal activity against Cunninghamella bertholletiae UTHSC 06-1945 infected in neutropenic OF1 mouse assessed as increase in mouse survival rate at 60 mg/kg, po qd administered 1 day after infection; set-up: dose 60 mg/kg
Method in brief: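 Male OF1 mice, about 30 g, made neutropenic with cyclophosphamide 200 mg/kg i.p. plus 5-fluorouracil 150 mg/kg i.v. 1 day before challenge. Infected i.v. via the lateral tail vein with 1 × 10⁴ CFU of hemacytometer-counted sporangiospores in 0.2 ml saline. Ceftazidime 5 mg/day s.c. on days 1–7. Oral treatment started 24 h after challenge; 10 mice per group; checked daily for 20 days; Kaplan-Meier mean survival time, log-rank test.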

[14] = tested on: Cunninghamella bertholletiae; test: Antifungal activity against Cunninghamella bertholletiae UTSCH 05-2275 infected in diabetic OF1 mouse assessed as decreased fungal load in lung at 40 mg/kg, po qd administered 1 day post infection measured after 4 to 5 days relative to untreated control; set-up: dose 40 mg/kg; method in brief: as §4
[15] = tested on: Cunninghamella bertholletiae; test: Antifungal activity against Cunninghamella bertholletiae UTHSC 05-2275 infected in diabetic OF1 mouse assessed as increase in mouse survival rate at 60 mg/kg, po qd administered 1 day after infection for 7 days relative to untreated control; set-up: dose 60 mg/kg; method in brief: as §3

Measured: Activity

C[C@@H]1[C@H](O)[C@@H](C)/C=C/C=C/C=C/C=C/C=C/C=C/C=C/[C@H](O[C@@H]2O[C@H](C)[C@@H](O)[C@H](N)[C@@H]2O)C[C@@H]2O[C@](O)(C[C@@H](O)C[C@@H](O)[C@H](O)CC[C@@H](O)C[C@@H](O)CC(=O)O[C@H]1C)C[C@H](O)[C@H]2C(=O)O [AMPHOTERICIN B]
active: [1] | [4] | [5]
inactive: [2] | [3]

CC[C@@H]([C@H](C)O)n1ncn(-c2ccc(N3CCN(c4ccc(OC[C@@H]5CO[C@@](Cn6cncn6)(c6ccc(F)cc6F)C5)cc4)CC3)cc2)c1=O [POSACONAZOLE]
inactive: [14]
active: [6] | [7] | [8] | [9] | [10] | [11] | [12] | [13] | [15]
